SMILES strings stand for the structures. Entries after “also recorded” stand apart in the source; their conditions may differ.

From publication PMC9043576 (RSC Advances, 2021) come the findings set out here.

Series [1] deals with DPP-4 (Homo sapiens, UniProt P27487). In words: biochemical. In kind it is biochemical. As to conditions: for DPP-4 suppression activity (in words): human recombinant DPP-4; for IC50: Experimental PIC50, pIC50 = −log IC50, QSAR training set.
Series [2] deals with high-fat diet-fed/streptozotocin (HFD/STZ) induced T2DM male albino mice. As to the kind of experiment: Acute hypoglycemic activity, intraperitoneal glucose tolerance test. In kind it is in vivo. As to conditions: IPGTT, diabetic mice, mean ±SD; for Blood glucose level (1 h): single dose 10 mg kg^−1, 1 h; for Blood glucose level (2 h): single dose 10 mg kg^−1, 2 h; for Blood glucose level (3 h): single dose 10 mg kg^−1, 3 h; for Blood glucose level (6 h): single dose 10 mg kg^−1, 6 h. The method, boiled down: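 Diabetic male albino mice (high-fat diet-fed/streptozotocin-induced T2DM) received a single 10 mg kg−1 dose of test compound; the IPGTT was then run. Blood glucose (mg dl−1) was read at 1, 2, 3 and 6 h. The groups were normal control, untreated STZ-diabetic control and treated animals, with n = 4 per group. Values are mean ±SD.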

In series [3] the target is DPP-8 (Homo sapiens, UniProt Q6V1X1). As to the kind of experiment: In vitro DPP-8 selectivity assay, fluorescence-based. The class given is biochemical.
Sequence of DPP-8 (Q6V1X1 whole entry): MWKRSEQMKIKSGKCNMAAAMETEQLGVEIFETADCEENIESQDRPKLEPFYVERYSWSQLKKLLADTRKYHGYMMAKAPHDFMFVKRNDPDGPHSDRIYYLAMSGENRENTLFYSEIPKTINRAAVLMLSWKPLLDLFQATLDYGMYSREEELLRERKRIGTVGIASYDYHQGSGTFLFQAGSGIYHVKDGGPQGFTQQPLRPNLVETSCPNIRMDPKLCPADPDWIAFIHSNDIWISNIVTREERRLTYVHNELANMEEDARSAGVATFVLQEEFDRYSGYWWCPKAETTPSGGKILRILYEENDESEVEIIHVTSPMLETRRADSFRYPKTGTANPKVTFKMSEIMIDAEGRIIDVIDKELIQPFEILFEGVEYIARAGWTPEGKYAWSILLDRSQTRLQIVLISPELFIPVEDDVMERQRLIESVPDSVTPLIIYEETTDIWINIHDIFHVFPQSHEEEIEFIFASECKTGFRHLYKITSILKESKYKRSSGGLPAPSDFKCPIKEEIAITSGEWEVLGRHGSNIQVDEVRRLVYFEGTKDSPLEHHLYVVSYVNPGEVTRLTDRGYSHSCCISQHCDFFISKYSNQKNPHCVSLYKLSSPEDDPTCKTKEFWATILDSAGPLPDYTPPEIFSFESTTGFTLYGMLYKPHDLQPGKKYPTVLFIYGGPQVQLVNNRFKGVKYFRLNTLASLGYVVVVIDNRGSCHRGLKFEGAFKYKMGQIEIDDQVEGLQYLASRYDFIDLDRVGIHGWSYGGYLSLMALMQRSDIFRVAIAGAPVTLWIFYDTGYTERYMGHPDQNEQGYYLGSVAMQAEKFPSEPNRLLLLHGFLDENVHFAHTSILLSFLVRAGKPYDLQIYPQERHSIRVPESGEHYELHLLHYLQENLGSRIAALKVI
The target of series [4] is DPP-9 (Homo sapiens, UniProt Q86TI2). In words: In vitro DPP-9 selectivity assay, fluorescence-based. In kind it is biochemical.
Sequence of DPP-9 (Q86TI2 whole entry): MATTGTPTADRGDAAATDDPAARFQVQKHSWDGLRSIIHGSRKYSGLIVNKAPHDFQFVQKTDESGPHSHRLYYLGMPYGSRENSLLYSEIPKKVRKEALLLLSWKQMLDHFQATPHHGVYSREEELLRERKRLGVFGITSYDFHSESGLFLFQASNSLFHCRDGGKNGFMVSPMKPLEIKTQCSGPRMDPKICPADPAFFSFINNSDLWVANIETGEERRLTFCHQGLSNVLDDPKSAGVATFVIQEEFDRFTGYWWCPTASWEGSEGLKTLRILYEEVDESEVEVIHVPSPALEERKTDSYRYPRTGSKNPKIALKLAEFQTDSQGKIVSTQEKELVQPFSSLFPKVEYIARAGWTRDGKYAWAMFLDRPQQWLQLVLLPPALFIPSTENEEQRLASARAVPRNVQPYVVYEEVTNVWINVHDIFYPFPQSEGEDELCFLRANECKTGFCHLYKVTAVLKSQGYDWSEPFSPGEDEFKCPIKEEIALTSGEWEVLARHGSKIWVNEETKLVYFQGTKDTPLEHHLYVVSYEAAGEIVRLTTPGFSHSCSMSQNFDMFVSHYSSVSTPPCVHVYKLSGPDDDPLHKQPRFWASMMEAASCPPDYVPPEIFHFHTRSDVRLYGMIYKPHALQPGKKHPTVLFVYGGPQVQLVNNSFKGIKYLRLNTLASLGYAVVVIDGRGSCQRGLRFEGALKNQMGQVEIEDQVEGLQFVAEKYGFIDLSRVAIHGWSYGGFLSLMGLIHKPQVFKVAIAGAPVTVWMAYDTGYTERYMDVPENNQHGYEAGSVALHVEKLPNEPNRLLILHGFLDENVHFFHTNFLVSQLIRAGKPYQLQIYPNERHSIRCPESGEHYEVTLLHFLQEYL
In series [5] the test system is normal hTERT-RPE1 cell line. As to the kind of experiment: Cytotoxicity bioassay. In kind it is cell-based. As to conditions: MTT.

Sequence of DPP-4 (P27487 whole entry): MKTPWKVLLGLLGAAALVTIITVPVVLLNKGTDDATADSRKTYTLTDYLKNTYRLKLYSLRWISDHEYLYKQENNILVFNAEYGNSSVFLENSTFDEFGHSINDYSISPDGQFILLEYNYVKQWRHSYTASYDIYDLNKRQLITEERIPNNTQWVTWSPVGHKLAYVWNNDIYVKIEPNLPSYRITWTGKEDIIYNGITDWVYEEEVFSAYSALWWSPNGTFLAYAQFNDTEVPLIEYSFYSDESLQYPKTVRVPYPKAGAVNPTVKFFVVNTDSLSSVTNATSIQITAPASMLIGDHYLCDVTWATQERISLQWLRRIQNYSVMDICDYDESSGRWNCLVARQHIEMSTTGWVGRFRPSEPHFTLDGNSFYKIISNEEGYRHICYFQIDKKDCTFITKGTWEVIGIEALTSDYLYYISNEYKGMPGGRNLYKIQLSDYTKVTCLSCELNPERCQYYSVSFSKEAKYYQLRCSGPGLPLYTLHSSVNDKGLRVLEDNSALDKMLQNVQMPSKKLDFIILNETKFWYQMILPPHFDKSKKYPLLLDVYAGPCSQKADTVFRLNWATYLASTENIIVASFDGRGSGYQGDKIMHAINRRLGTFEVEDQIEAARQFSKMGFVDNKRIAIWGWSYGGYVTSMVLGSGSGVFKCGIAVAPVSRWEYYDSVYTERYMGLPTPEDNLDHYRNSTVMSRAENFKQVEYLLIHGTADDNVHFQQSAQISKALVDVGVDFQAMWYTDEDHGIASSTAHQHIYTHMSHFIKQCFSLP

With `Cn1c(=O)c(=O)n(C)c2cc(S(=O)(=O)Nc3nccs3)ccc21` [Compound 6a, 1,4-Dimethyl-2,3-dioxo-N-(thiazol-2-yl)-1,2,3,4-tetrahydroquinoxaline-6-sulfonamide], the “DPP-4 suppression activity (in words)” value in series [1] was “inactive; also recorded: completely lost”.
Regarding `CC(=O)c1ccc(NS(=O)(=O)c2ccc3c(c2)n(C)c(=O)c(=O)n3C)cc1` [Compound 6b, N-(4-Acetylphenyl)-1,4-dimethyl-2,3-dioxo-1,2,3,4-tetrahydroquinoxaline-6-sulfonamide], in series [2], the “Blood glucose level (1 h)” value worked out at 235.64 ± 4.25 mg/dL, the “Blood glucose level (2 h)” value amounted to 127.33 ± 7.15 mg/dL, the “Blood glucose level (3 h)” value worked out at 95.67 ± 6.21 mg/dL and the “Blood glucose level (6 h)” value was 96.24 ± 4.29 mg/dL.
The like results for `Cn1c(=O)c(=O)n(C)c2cc(S(=O)(=O)Nc3ccc(C(=O)O)cc3)ccc21` [Compound 6c, 4-(1,4-Dimethyl-2,3-dioxo-1,2,3,4-tetrahydroquinoxaline-6-sulfonamido)benzoic acid] were, in that order, 220.59 ± 5.12 mg/dL, 125.31 ± 3.47 mg/dL, 90.68 ± 3.45 mg/dL and 90.06 ± 7.25 mg/dL.
Take `Cn1c(=O)c(=O)n(C)c2cc(S(=O)(=O)Nc3ccc(F)cc3)ccc21` [Compound 6d, N-(4-Fluorophenyl)-1,4-dimethyl-2,3-dioxo-1,2,3,4-tetrahydroquinoxaline-6-sulfonamide]: in series [2], the “Blood glucose level (1 h)” value stood at 226.33 ± 6.34 mg/dL, the “Blood glucose level (2 h)” value was 120.08 ± 4.11 mg/dL, the “Blood glucose level (3 h)” value turned out to be 99.33 ± 1.29 mg/dL and the “Blood glucose level (6 h)” value worked out at 93.33 ± 6.11 mg/dL.
In general, IC50 refers to the concentration that inhibits the measured activity by half. In series [1], `Cn1c(=O)c(=O)n(C)c2cc(S(=O)(=O)Nc3ccc(Br)cc3)ccc21` [Compound 6e, N-(4-Bromophenyl)-1,4-dimethyl-2,3-dioxo-1,2,3,4-tetrahydroquinoxaline-6-sulfonamide] had an IC50 of 0.724 nM. Moreover, in series [2], the “Blood glucose level (1 h)” value was determined as 222.09 ± 4.85 mg/dL, the “Blood glucose level (2 h)” value worked out at 125.04 ± 3.26 mg/dL, the “Blood glucose level (3 h)” value amounted to 95.28 ± 4.55 mg/dL and the “Blood glucose level (6 h)” value stood at 92.17 ± 8.45 mg/dL.
As for `Cn1c(=O)c(=O)n(C)c2cc(S(=O)(=O)Nc3ccccc3S)ccc21` [Compound 6f, N-(2-Mercaptophenyl)-1,4-dimethyl-2,3-dioxo-1,2,3,4-tetrahydroquinoxaline-6-sulfonamide], in series [2], the “Blood glucose level (1 h)” value is 218.00 ± 4.26 mg/dL, the “Blood glucose level (2 h)” value amounted to 118.07 ± 8.21 mg/dL, the “Blood glucose level (3 h)” value was 97.09 ± 6.39 mg/dL and the “Blood glucose level (6 h)” value is 93.25 ± 7.49 mg/dL.
On to `Cn1c(=O)c(=O)n(C)c2cc(S(=O)(=O)Nc3ccc(S(N)(=O)=O)cc3)ccc21` [Compound 7a, 1,4-Dimethyl-2,3-dioxo-N-(4-sulfamoylphenyl)-1,2,3,4-tetrahydroquinoxaline-6-sulfonamide], for which, in series [1], the “folds more potent DPP-4 inhibitory effect than Linagliptin” value is recorded as 1.2–1.6 folds and the midpoint of inhibition, the IC50, lay at 0.617 nM. In series [2], the “Blood glucose level (1 h)” value amounted to 251.29 ± 2.80 mg/dL, the “Blood glucose level (2 h)” value was determined as 138.16 ± 9.23 mg/dL, the “Blood glucose level (3 h)” value was 122.08 ± 3.31 mg/dL and the “Blood glucose level (6 h)” value came out at 99.25 ± 4.35 mg/dL.
Regarding `CC(=O)NNS(=O)(=O)c1ccc2c(c1)n(C)c(=O)c(=O)n2C` [Compound 9a, N′-Acetyl-1,4-dimethyl-2,3-dioxo-1,2,3,4-tetrahydroquinoxaline-6-sulfonohydrazide], in series [2], the “Blood glucose level (1 h)” value stood at 237.40 ± 3.15 mg/dL, the “Blood glucose level (2 h)” value is 115.11 ± 4.25 mg/dL, the “Blood glucose level (3 h)” value stood at 97.12 ± 8.37 mg/dL and the “Blood glucose level (6 h)” value was determined as 85.23 ± 1.69 mg/dL. For the same compound, in series [3], the 50% inhibitory concentration (IC50) was greater than 100000 nM. Besides, the “selectivity towards DPP-4 inhibition over DPP-8/9” value in series [3] (DPP-4 versus DPP-8/9) is greater than 1000 folds. Moreover, the half-inhibitory concentration (IC50) in series [4] is greater than 100000 nM. In series [5], the “Inhibition% of normal hTERT-RPE1 cells” value came to 20%.
For the compound `Cn1c(=O)c(=O)n(C)c2cc(S(=O)(=O)NNC(=O)CCl)ccc21` [Compound 9b, N′-(2-Chloroacetyl)-1,4-dimethyl-2,3-dioxo-1,2,3,4-tetrahydroquinoxaline-6-sulfono hydrazide], in series [2], the “Blood glucose level (1 h)” value is 223.89 ± 3.85 mg/dL, the “Blood glucose level (2 h)” value amounted to 118.12 ± 5.95 mg/dL, the “Blood glucose level (3 h)” value is 89.12 ± 4.21 mg/dL and the “Blood glucose level (6 h)” value worked out at 85.25 ± 2.12 mg/dL.
The like results for `Cn1c(=O)c(=O)n(C)c2cc(S(=O)(=O)NNC(=O)c3ccccc3)ccc21` [Compound 9c, N′-Benzoyl-1,4-dimethyl-2,3-dioxo-1,2,3,4-tetrahydroquinoxaline-6-sulfonohydrazide] were, in that order, 235.40 ± 3.85 mg/dL, 120.11 ± 2.35 mg/dL, 96.68 ± 4.25 mg/dL and 80.16 ± 5.01 mg/dL.
The like results for `Cn1c(=O)c(=O)n(C)c2cc(S(=O)(=O)NNC(=O)NCc3ccccc3)ccc21` [Compound 10b, N-Benzyl-2-((1,4-dimethyl-2,3-dioxo-1,2,3,4-tetrahydroquinoxalin-6-yl)sulfonyl)hydrazine-1-carboxamide] were, in that order, 228.71 ± 3.85 mg/dL, 120.09 ± 3.35 mg/dL, 90.66 ± 5.35 mg/dL and 85.66 ± 4.10 mg/dL.
The like results for `Cn1c(=O)c(=O)n(C)c2cc(S(=O)(=O)NNC(=O)NC(=O)c3ccccc3)ccc21` [Compound 10c, N-Benzoyl-2-((1,4-dimethyl-2,3-dioxo-1,2,3,4-tetrahydroquinoxalin-6-yl)sulfonyl)hydrazine-1-carboxamide] were, in that order, 225.65 ± 3.85 mg/dL, 155.33 ± 2.78 mg/dL, 137.34 ± 9.48 mg/dL and 104.08 ± 3.35 mg/dL.
Take `Cn1c(=O)c(=O)n(C)c2cc(S(=O)(=O)NNC(=O)Nc3ccc(Cl)cc3)ccc21` [Compound 10d, N-(4-Chlorophenyl)-2-((1,4-dimethyl-2,3-dioxo-1,2,3,4-tetrahydroquinoxalin-6-yl)sulfonyl)hydrazine-1-carboxamide]: the “DPP-4 suppression activity (in words)” value in series [1] was “inactive; also recorded: completely lost the activity”.
Turning to `Cn1c(=O)c(=O)n(C)c2cc(S(=O)(=O)NNC(=S)NC3CCCCC3)ccc21` [Compound 10f, N-Cyclohexyl-2-((1,4-dimethyl-2,3-dioxo-1,2,3,4-tetrahydroquinoxalin-6-yl)sulfonyl)hydrazine-1-carbothioamide], in series [2], the “Blood glucose level (1 h)” value came to 237.33 ± 3.85 mg/dL, the “Blood glucose level (2 h)” value worked out at 127.33 ± 4.23 mg/dL, the “Blood glucose level (3 h)” value stood at 100.06 ± 6.29 mg/dL and the “Blood glucose level (6 h)” value was found to be 89.66 ± 2.27 mg/dL.
Regarding `COc1ccc(NC(=S)NNS(=O)(=O)c2ccc3c(c2)n(C)c(=O)c(=O)n3C)cc1` [Compound 10h, 2-((1,4-Dimethyl-2,3-dioxo-1,2,3,4-tetrahydroquinoxalin-6-yl)sulfonyl)-N-(4-methoxyphenyl)hydrazine-1-carbothioamide], in series [1], the “DPP-4 suppression activity (in words)” value was “inactive; also recorded: completely lost the activity”.
For the compound `CC#CCn1c(N2CCC[C@@H](N)C2)nc2c1c(=O)n(Cc1nc(C)c3ccccc3n1)c(=O)n2C` [Linagliptin, reference compound], in series [2], the “Blood glucose level (1 h)” value was 220.01 ± 3.85 mg/dL, the “Blood glucose level (2 h)” value was determined as 120.89 ± 1.76 mg/dL, the “Blood glucose level (3 h)” value was determined as 85.11 ± 2.39 mg/dL and the “Blood glucose level (6 h)” value is 85.00 ± 5.15 mg/dL.
